In ChEMBL document CHEMBL4043186, “Design, synthesis, anti-inflammatory activity, and molecular docking studies of perimidine derivatives containing triazole” (Bioorg Med Chem Lett, 2017):

How the values were obtained:
RAW264.7 [1] = assay: Cytotoxicity against mouse RAW264.7 cells assessed as reduction in cell viability at 50 ug/ml after 24 hrs by MTT assay; type: cell-based; settings: raw264.7, 24 h
RAW264.7 [2] = assay: Cytotoxicity against mouse RAW264.7 cells assessed as reduction in cell viability at 50 ug/ml preincubated for 24 hrs followed by LPS induction measured after 18 hrs by MTT assay; type: cell-based; settings: raw264.7, 18 h
Mus musculus [3] = assay: Antiinflammatory activity in Kunming mouse assessed as inhibition of xylene-induced ear edema at 50 mg/kg, ip pretreated for 30 mins followed by xylene challenge measured after 30 mins relative to control; type: functional
Procedure, shortened: (§1)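 Xylene-induced ear edema in mice. Compounds were given i.p. at 12.5, 25 or 50 mg/kg. Ibuprofen and indomethacin at 50 mg/kg served as reference drugs. Ear edema weight (mg) is reported as mean ± S.D., and percent inhibition is calculated against the untreated control group.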

[4] = target: Mitogen-activated protein kinase 3 (Mus musculus) (UniProt Q63844); assay: Inhibition of ERK phosphorylation in mouse RAW264.7 cells incubated for 24 hrs followed by LPS-stimulation measured after 24 hrs by Western blot method; type: cell-based
Procedure, shortened: (§2)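 MAPK protein levels were determined by western blot in LPS-stimulated mouse RAW 264.7 cells. Data are means ± SD, compared with the control and LPS groups.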

Mus musculus [5] = organism: Mus musculus; assay: Inhibition of LPS-induced NFkappaB activation in mouse RAW264.7 cells assessed as reduction p65 phosphorylation at 12.5 to 50 ug/ml preincubated for 24 hrs followed by LPS-stimulation measured after 24 hrs by Western blot method; type: cell-based
Procedure, shortened: (§3)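 NF-κB activation in LPS-stimulated RAW 264.7 cells was assessed by western blot of phosphorylated p65 and IκB levels. Data are means ± SD, compared with the control and LPS groups.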

RAW264.7 [6] = assay: Antiinflammatory activity against mouse RAW264.7 cells assessed as LPS-stimulated TNFalpa release at 50 ug/ml after 24 hrs by ELISA relative to LPS-treated control; type: functional
Procedure, shortened: (§4)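 Mouse RAW 264.7 macrophages were stimulated with LPS in the presence of compound, tested at […]. TNF-α and IL-6 were measured in the culture supernatants by ELISA. Cytokine content is expressed as fold of the control group, with control set at 100%. Values are mean ± S.D. of triplicate experiments.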

RAW264.7 [7] = assay: Antiinflammatory activity against mouse RAW264.7 cells assessed as LPS-stimulated IL6 release at 25 ug/ml after 24 hrs by ELISA relative to LPS-treated control; type: functional; procedure, shortened: as §4
RAW264.7 [8] = assay: Antiinflammatory activity against mouse RAW264.7 cells assessed as decrease in LPS-stimulated IL-6 release after 24 hrs by ELISA; type: functional, cell-based; procedure, shortened: as §4
Mus musculus [9] = organism: Mus musculus; assay: Inhibition of NFkappaB in mouse RAW264.7 cells assessed as decrease in LPS-induced degradation of IkappaB preincubated for 24 hrs followed by LPS-stimulation measured after 24 hrs by Western blot method; type: cell-based; procedure, shortened: as §3
RAW264.7 [10] = assay: Antiinflammatory activity against mouse RAW264.7 cells assessed as LPS-stimulated IL6 release at 50 ug/ml after 24 hrs by ELISA relative to LPS-treated control; type: functional; procedure, shortened: as §4
[11] = target: T1, Prostaglandin G/H synthase 2 (Homo sapiens) (UniProt P35354); assay: Inhibition of COX-2 (unknown origin) assessed as protein/GADPH ratio at 50 ug/ml relative to control; parameters: scale not given: the % may be the effect or the level left
T1 sequence (whole entry): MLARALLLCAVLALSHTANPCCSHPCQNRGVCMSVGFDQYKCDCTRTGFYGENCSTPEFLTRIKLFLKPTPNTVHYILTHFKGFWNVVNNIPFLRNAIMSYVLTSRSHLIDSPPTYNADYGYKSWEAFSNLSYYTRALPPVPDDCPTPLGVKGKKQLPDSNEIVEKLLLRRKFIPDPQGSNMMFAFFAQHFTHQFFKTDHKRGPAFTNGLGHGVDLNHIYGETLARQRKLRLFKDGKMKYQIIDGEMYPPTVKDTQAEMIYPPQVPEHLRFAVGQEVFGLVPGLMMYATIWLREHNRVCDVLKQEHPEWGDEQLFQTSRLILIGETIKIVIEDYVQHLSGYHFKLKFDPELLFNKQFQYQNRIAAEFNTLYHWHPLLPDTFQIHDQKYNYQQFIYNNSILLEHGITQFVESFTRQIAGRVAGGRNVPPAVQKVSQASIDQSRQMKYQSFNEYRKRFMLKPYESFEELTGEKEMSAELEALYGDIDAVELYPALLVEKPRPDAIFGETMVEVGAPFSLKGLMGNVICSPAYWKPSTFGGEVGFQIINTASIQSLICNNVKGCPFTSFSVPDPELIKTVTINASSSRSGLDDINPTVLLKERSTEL

RAW264.7 [12] = assay: Antiinflammatory activity against mouse RAW264.7 cells assessed as LPS-stimulated IL6 release at 12.5 ug/ml after 24 hrs by ELISA relative to LPS-treated control; type: functional; procedure, shortened: as §4
Mus musculus [13] = assay: Antiinflammatory activity in Kunming mouse assessed as inhibition of xylene-induced ear edema at 12.5 mg/kg, ip pretreated for 30 mins followed by xylene challenge measured after 30 mins relative to control; type: functional; procedure, shortened: as §1
[14] = target: MAP kinase p38 (Mus musculus) (UniProt P47811+O08911+Q9WUI1+Q9Z1B7); assay: Inhibition of p38 phosphorylation in mouse RAW264.7 cells incubated for 24 hrs followed by LPS-stimulation measured after 24 hrs by Western blot method; type: cell-based; procedure, shortened: as §2
Mus musculus [15] = assay: Antiinflammatory activity in Kunming mouse assessed as inhibition of xylene-induced ear edema at 25 mg/kg, ip pretreated for 30 mins followed by xylene challenge measured after 30 mins relative to control; type: functional; procedure, shortened: as §1
RAW264.7 [16] = assay: Antiinflammatory activity against mouse RAW264.7 cells assessed as decrease in LPS-stimulated TNFalpa release after 24 hrs by ELISA; type: functional, cell-based; procedure, shortened: as §4

Sequence of Mitogen-activated protein kinase 3 (Mus musculus) (Q63844 whole entry): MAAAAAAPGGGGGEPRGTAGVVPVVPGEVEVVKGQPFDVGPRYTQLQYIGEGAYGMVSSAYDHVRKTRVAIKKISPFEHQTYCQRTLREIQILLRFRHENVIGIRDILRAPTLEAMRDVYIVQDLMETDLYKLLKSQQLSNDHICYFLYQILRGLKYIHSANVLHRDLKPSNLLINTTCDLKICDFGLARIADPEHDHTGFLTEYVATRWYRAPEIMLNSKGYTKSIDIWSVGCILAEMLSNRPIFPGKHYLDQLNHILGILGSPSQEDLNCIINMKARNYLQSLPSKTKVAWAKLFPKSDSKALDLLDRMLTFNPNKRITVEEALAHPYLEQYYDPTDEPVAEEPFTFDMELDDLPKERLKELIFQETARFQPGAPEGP

| SMILES | Activity (RAW264.7 [1]) | Activity (RAW264.7 [2]) | other results |
| --- | --- | --- | --- |
| CCCCCCn1c2cccc3cccc(c32)n2cnnc12 | Toxic |  |  |
| Clc1cccc(Cn2c3cccc4cccc(c43)n3cnnc23)c1 | Toxic | Toxic |  |
| CCCCCCCCCn1c2cccc3cccc(c32)n2cnnc12 | Toxic |  |  |
| CCCn1c2cccc3cccc(c32)n2cnnc12 | Toxic |  |  |
| Fc1cccc(Cn2c3cccc4cccc(c43)n3cnnc23)c1 | Non-Toxic | Non-Toxic |  |
| Clc1ccc(Cn2c3cccc4cccc(c43)n3cnnc23)cc1 | Toxic |  |  |
| CC(C)Cc1ccc(C(C)C(=O)O)cc1 (configuration not stated) [IBUPROFEN] |  |  | inhibition in vivo at 50 mg/kg (Mus musculus [3]): 28.1% |
| CCCCCCCCn1c2cccc3cccc(c32)n2cnnc12 | Toxic | Toxic |  |
| CCCCn1c2cccc3cccc(c32)n2cnnc12 | Toxic | Toxic |  |
| FC(F)(F)c1ccc(Cn2c3cccc4cccc(c43)n3cnnc23)cc1 | Toxic |  |  |
| Fc1ccccc1Cn1c2cccc3cccc(c32)n2cnnc12 | Non-Toxic | Non-Toxic | inhibition [4]: Dose-dependent effect; inhibition (Mus musculus [5]): Dose-dependent effect; Activity (RAW264.7 [6]): 124.87%; Activity (RAW264.7 [7]): 68.23%; Activity (RAW264.7 [8]): Dose-dependent effect; inhibition (Mus musculus [9]): Dose-dependent effect; Activity (RAW264.7 [10]): 47.21%; Activity [11]: 45.2%; inhibition in vivo at 50 mg/kg (Mus musculus [3]): 49.3%; Activity (RAW264.7 [12]): 71.8%; inhibition in vivo at 12.5 mg/kg (Mus musculus [13]): 17.2%; inhibition [14]: Dose-dependent effect; inhibition in vivo at 25 mg/kg (Mus musculus [15]): 35%; Activity (RAW264.7 [16]): Dose-dependent effect |
| CCCCCCCCCCn1c2cccc3cccc(c32)n2cnnc12 | Toxic |  |  |
| Cc1ccc(Cn2c3cccc4cccc(c43)n3cnnc23)cc1 | Toxic |  |  |
| Cc1cccc(Cn2c3cccc4cccc(c43)n3cnnc23)c1 | Non-Toxic | Non-Toxic | Activity (RAW264.7 [6]): 146.24%; Activity (RAW264.7 [8]): Dose-dependent effect; inhibition in vivo at 50 mg/kg (Mus musculus [3]): 42.9%; inhibition in vivo at 12.5 mg/kg (Mus musculus [13]): 15.7%; inhibition in vivo at 25 mg/kg (Mus musculus [15]): 29.8%; Activity (RAW264.7 [16]): Dose-dependent effect |
| Clc1cccc(Cl)c1Cn1c2cccc3cccc(c32)n2cnnc12 | Non-Toxic | Non-Toxic |  |
| c1ccc(Cn2c3cccc4cccc(c43)n3cnnc23)cc1 | Non-Toxic | Non-Toxic |  |
| COc1ccc2c(c1)c(CC(=O)O)c(C)n2C(=O)c1ccc(Cl)cc1 [INDOMETHACIN] |  |  | inhibition in vivo at 50 mg/kg (Mus musculus [3]): 49.4% |
| Fc1ccc(Cn2c3cccc4cccc(c43)n3cnnc23)cc1 | Non-Toxic | Non-Toxic |  |
| Clc1ccc(Cn2c3cccc4cccc(c43)n3cnnc23)c(Cl)c1 | Non-Toxic | Non-Toxic |  |
| CCCCCn1c2cccc3cccc(c32)n2cnnc12 |  | Non-Toxic |  |
| Clc1ccccc1Cn1c2cccc3cccc(c32)n2cnnc12 | Non-Toxic | Non-Toxic |  |
